Experiments:
Hepatocyte = experiment: Metabolic stability in cryopreserved human hepatocytes after 90 mins by radio-TLC assay; format: ADME, cell-based; conditions: 1.5 h
Summary of the method: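 Cryopreserved female human hepatocytes were thawed and resuspended in modified Krebs-Henseleit buffer, and the radiotracer in buffer was added to cell wells. Incubation was at 37 °C, 5% CO2. Aliquots taken at 5–120 min went into MeOH (2 volumes), were vortexed and centrifuged at 10,000 G for 5 min. Supernatant was run on silica TLC (10% EtOH/EtOAc) and read by radio-TLC scan. Viability was checked by Trypan Blue.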

Mus musculus [1] = experiment: Biodistribution in tumor of EGFR positive-MDA-MB-468 cells-xenografted tumor-bearing nude SCID mouse at 1 to 2 MBq, iv after 1 hr postinjection; format: ADME, organism-based, Neoplasm; conditions: in vivo
Summary of the method: (§1)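 Nude SCID mice bearing subcutaneous MDA-MB-468 flank xenografts (about 1 million cells), with MDA-MB-435 (about 1 million cells) implanted in the shoulder in some cohorts. Under isoflurane, 1–2 MBq radiotracer in saline was given by tail-vein injection. Mice (n = 4 per time point) were euthanized 1–3 h post injection. Blood, tumor and tissues were weighed and counted, giving decay-corrected %ID/g.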

Mus musculus [2] = experiment: Biodistribution in tumor of EGFR negative-MDA-MB-435 cells-xenografted tumor-bearing nude SCID mouse at 1 to 2 MBq, iv after 1 hr postinjection; format: ADME, organism-based, Neoplasm; conditions: in vivo; summary of the method: as §1
Bone [3] = experiment: Biodistribution in tumor-bearing nude SCID mouse bone at 1 to 2 MBq, iv after 1 hr postinjection; format: ADME, organism-based, Bone element; conditions: in vivo; summary of the method: as §1
Bone [4] = experiment: Biodistribution in tumor-bearing nude SCID mouse bone at 1 to 2 MBq, iv after 2 hrs postinjection; format: ADME, organism-based, Bone element; conditions: in vivo; summary of the method: as §1
Mus musculus [5] = experiment: Biodistribution in tumor of EGFR positive-MDA-MB-468 cells-xenografted tumor-bearing nude SCID mouse at 1 to 2 MBq, iv after 1 to 3 hrs postinjection; conditions: in vivo
Mus musculus [6] = experiment: Biodistribution in tumor of EGFR negative-MDA-MB-435 cells-xenografted tumor-bearing nude SCID mouse at 1 to 2 MBq, iv after 1 to 3 hrs postinjection; conditions: in vivo
Bone [7] = experiment: Biodistribution in tumor-bearing nude SCID mouse bone at 1 to 2 MBq, iv after 3 hrs postinjection; format: ADME, organism-based, Bone element; conditions: in vivo; summary of the method: as §1
Mus musculus [8] = experiment: Biodistribution in tumor of 1 mg/kg PD153035 pretreated EGFR positive-MDA-MB-468 cells-xenografted tumor-bearing nude SCID mouse 1 to 2 MBq, iv after 1 hr relative to control; format: ADME, organism-based, Neoplasm; design: dose 1 mg/kg, route intravenous; conditions: in vivo
Summary of the method: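 A blocking arm received PD153035 1 mg/kg iv one hour before tail-vein injection of 1–2 MBq radiotracer in saline under isoflurane, compared with a control group. Nude SCID mice bore MDA-MB-468 flank xenografts (n = 4 per time point). Tumor was excised, weighed and counted, giving decay-corrected %ID/g.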

| Structure (SMILES) | Stability (Hepatocyte) | Drug uptake (Mus musculus [1]) | Drug uptake (Mus musculus [2]) | Drug uptake (Bone [3]) | Drug uptake (Bone [4]) | Drug uptake (Mus musculus [5]) | Drug uptake (Mus musculus [6]) | Drug uptake (Bone [7]) | Drug uptake (Mus musculus [8]) |
| --- | --- | --- | --- | --- | --- | --- | --- | --- | --- |
| COc1cc2ncnc(Nc3ccc([18F])cc3)c2cc1OC | Unstable | < 0.6% | < 0.6% | 5% | 5% | < 0.6% | < 0.6% |  |  |
| CCOc1cc2ncnc(Nc3ccc([18F])cc3)c2cc1OCC | Unstable | < 0.6% | < 0.6% | 5% | 5% | < 0.6% | < 0.6% |  |  |
| CCOc1cc2ncnc(Nc3cccc([18F])c3)c2cc1OCC | Stable |  |  |  |  |  |  |  |  |
| CCOc1cc2ncnc(Nc3ccccc3[18F])c2cc1OCC | Stable | < 0.6% | < 0.6% | 2% |  | < 0.6% | < 0.6% | 2% |  |
| COc1cc2ncnc(Nc3ccccc3[18F])c2cc1OC | Stable | < 0.6% | < 0.6% | 2% |  | < 0.6% | < 0.6% | 2% | Active |
| COc1cc2ncnc(Nc3cccc([18F])c3)c2cc1OC | Stable |  |  |  |  |  |  |  |  |

Source: ChEMBL document CHEMBL1772994, “Metabolic stability of 6,7-dialkoxy-4-(2-, 3- and 4-[18F]fluoroanilino)quinazolines, potential EGFR imaging probes” (Bioorg Med Chem, 2011)
